Test [1] relates to TNBC cells. The test is described as follows: Growth inhibition of TNBC cells by EZH2 inhibitors. In kind it is cell-based.
The test system of test [2] is EZH2. Conditions: read-out: IC50 for EZH2; cited from earlier work.
For test [3], the system named is MDA-MB-231 cells. The test is described as follows: Live-cell imaging proliferation/cell death assay with ER-stress inducer. The format is cell-based. In a few lines: (§1)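 Cells (1 to 3 × 10^3 per well) were seeded in 96-well plates in duplicate and dosed at the indicated concentrations. Plates were imaged in an IncuCyte live-cell system inside a 37 °C, 5% CO2 incubator. Confluence was derived from phase-contrast images. For cell death, medium contained 1.5 μM DRAQ7, and red-fluorescent dead-cell counts were recorded by automated fluorescence microscopy.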

Test [4] concerns MDA-MB-468 cells. The test is described as above. In kind it is cell-based. The method in brief:
as §1

The values that follow come from PMC6982609 (Nature chemical biology, 2019).

Take `COc1cc(C)[nH]c(=O)c1CNC(=O)c1c(C)n([C@H](C)C2CCN(CC(F)(F)F)CC2)c2ccccc12` [CPI-1205, (R)-N-((4-methoxy-6-methyl-2-oxo-1,2-dihydropyridin-3-yl)methyl)-2-methyl-1-(1-(1-(2,2,2-trifluoroethyl)piperidin-4-yl)ethyl)-1H-indole-3-carboxamide]: in test [1], the “growth inhibition and apoptosis induction in TNBC cells” value was “failed to inhibit growth”. Same read-out and setting: the value for `CC[C@H](C)n1cc(C)c2c(C(=O)NCc3c(C)cc(C)[nH]c3=O)cc(-c3ccc(N4CCNCC4)nc3)cc21` [GSK126] was “failed to inhibit growth”. One may read the IC50 as the concentration that gives 50% inhibition. For the molecule `CCCc1cc(C)[nH]c(=O)c1CNC(=O)c1cc(-c2ccc(N3CCN(C(=O)CCOCCOCCOCCOCCOCCOCCOCCOCCOCCOCCOCCOCCNC(=O)CCCC[C@@H]4SC[C@@H]5NC(=O)N[C@@H]54)CC3)nc2)cc2c1cnn2C(C)C` [UNC2399], the IC50 in test [2] is 17 nM. For the molecule tunicamycin, the results for the “induction of cell death” value in test [3] and in test [4] were “not in MDA-MB-231 cells” and “effectively induced cell death”, respectively.
